Test results reported in PubChem BioAssay.
Calls of active or inactive are those of the source.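 Rule for the calls: active = active in primary screen and both duplicates, each dropping signal beyond three positive-control SD with fluorescence still positive; inactive = the rest.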

biological target: Short transient receptor potential channel 6 (Mus musculus) (UniProt Q61143); experiment: TRPC6 blockade by TRPC4 inhibitor hits – cell-based, HEK293, membrane potential dye, duplicate, selectivity assay for TRPC4 inhibitor project, confirmation (AID 434948); settings: HEK293 TRPC6, membrane potential dye fluorescence, at 10 µM, stimulated with maximal-effect acetylcholine
In short: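 System: TRPC6-expressing HEK293 cells; Also added: acetylcholine at maximal (ECmax) concentration, added after compound; Incubation: 45 min RT dye load, 110 s compound, 110 s agonist read; Read-out basis: integrated fluorescence change ratio over baseline, normalized to positive controls; Repeats: two replicates; Signal: kinetic fluorescence of membrane potential dye with 5 s baseline.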

Chain of Short transient receptor potential channel 6 (Mus musculus) (Q61143 whole entry, looked up): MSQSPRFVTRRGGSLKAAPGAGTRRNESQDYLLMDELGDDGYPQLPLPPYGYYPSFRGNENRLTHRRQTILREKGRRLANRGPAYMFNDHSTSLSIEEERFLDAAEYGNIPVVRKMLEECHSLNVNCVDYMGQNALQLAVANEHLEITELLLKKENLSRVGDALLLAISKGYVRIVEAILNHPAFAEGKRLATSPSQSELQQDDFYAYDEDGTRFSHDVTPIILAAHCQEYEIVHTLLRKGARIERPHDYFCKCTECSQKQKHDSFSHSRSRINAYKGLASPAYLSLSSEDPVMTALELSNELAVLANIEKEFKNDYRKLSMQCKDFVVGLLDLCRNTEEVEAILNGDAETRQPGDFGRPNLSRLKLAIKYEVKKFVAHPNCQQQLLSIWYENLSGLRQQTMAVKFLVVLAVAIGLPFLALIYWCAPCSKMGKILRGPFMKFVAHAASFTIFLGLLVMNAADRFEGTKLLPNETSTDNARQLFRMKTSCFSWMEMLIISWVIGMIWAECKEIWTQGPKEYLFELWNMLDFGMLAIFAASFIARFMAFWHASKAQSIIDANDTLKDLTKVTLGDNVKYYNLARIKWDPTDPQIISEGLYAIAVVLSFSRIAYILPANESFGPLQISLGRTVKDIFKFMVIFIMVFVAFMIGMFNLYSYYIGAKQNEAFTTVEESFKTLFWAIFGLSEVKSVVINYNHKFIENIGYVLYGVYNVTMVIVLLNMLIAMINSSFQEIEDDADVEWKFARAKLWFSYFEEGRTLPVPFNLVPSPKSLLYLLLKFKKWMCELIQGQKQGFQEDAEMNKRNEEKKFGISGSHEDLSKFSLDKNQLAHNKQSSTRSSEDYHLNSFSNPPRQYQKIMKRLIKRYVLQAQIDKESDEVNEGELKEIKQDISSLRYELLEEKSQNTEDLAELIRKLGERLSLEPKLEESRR

outcome, inactive:
CCN1CCN(c2ccc(S(=O)(=O)N3CCCCC3)cc2NC(=O)c2cccc(OC(F)F)c2)CC1
Fc1ccc(CN2C3=NCCCN3c3ccccc32)cc1
COc1ccc(-n2cc(CNCc3cnc4ccccn34)c(-c3cccc(F)c3)n2)cc1
N=c1c(C(=O)NCc2ccc(F)cc2)cc2c(=O)n3ccccc3nc2n1Cc1ccco1
O=C1CC2(CCN(S(=O)(=O)c3ccccc3F)CC2)Oc2ccccc21
O=C1Cc2ccccc2Sc2c(OCCN3CCCCC3)cccc21
C/C(CC(=O)NCc1ccc(Cl)cc1)=N\NC(=O)COc1ccc(C)cc1Br
CCCCNc1c(-c2ccc(SC(C)CC)c(OC)c2)nc2ccc(C)cn12 (centres undefined)
CCOC(=O)C1NN=C(C(=O)c2ccccc2)C1c1ccc(Cl)cc1 (centres undefined)
O=[N+]([O-])c1ccc(N2CCN(CCOc3nonc3-c3ccccc3)CC2)c(Cl)c1
COc1ccc(-c2cc(C(=O)N3CC(C)CC(C)C3)c3ccccc3n2)cc1 (centres undefined)
COC(=O)c1cc(N2CCN(C)CC2)nc2ccccc12
COc1cc(C2c3c(-c4ccccc4)n[nH]c3C(=O)N2c2ccccc2)ccc1O (centres undefined)
O=C(c1ccccc1)c1coc2ccc(O)c(CN3CCOCC3)c12
CN(C)S(=O)(=O)c1cccc(COC(=O)c2ccc(Cl)cc2O)c1
CCOC(=O)C1=C(C)N(c2ccccc2)C(=O)NC1c1cccc([N+](=O)[O-])c1 (centres undefined)
Cc1cc(=O)oc2cc(NC(=S)NCc3ccccn3)ccc12
Cc1nnc(Sc2cc(NCCCO)c([N+](=O)[O-])c3nonc23)s1
CCOC(=O)C1=NNC(C(=O)c2ccc(Cl)cc2)C1c1ccc(OC)cc1 (centres undefined)
CN1CCN(NC(=O)Nc2cc(Cl)cc(Cl)c2)CC1
Cc1ccc(C[n+]2cccc(-c3ccccc3)c2)c(C)c1
Cc1ccc(C(=O)C[n+]2cccc3cc(C)ccc32)cc1
COc1ccc(OC)c(NC(=O)COC(=O)Cc2ccc(-c3ccccc3)cc2)c1
CC(C)c1ccc(C(C)NCCS(=O)(=O)c2ccc(Br)cc2)cc1 (centres undefined)
Cc1ccc(C)c(N(CC(=O)NC2CCCC2)C(=O)c2csnn2)c1
Cc1ccc(-n2c(N)cc(=O)nc2SCC(=O)N2CCN(c3ccccc3)CC2)cc1
N=c1c(C(=O)NCC2CCCO2)cc2c(=O)n3ccccc3nc2n1Cc1ccc(Cl)cc1 (centres undefined)
CN(CCNC(=O)c1ccc(/C=N/O)nc1)Cc1ccccc1
CCOC(=O)C1=C(CNCCc2ccc(Cl)cc2)NC(=O)NC1c1cccc([N+](=O)[O-])c1 (centres undefined)
O=C(NCC(c1ccco1)N1CCc2ccccc2C1)c1ccc(F)cc1 (centres undefined)
CCCc1c(-c2ccc(O)cc2)nn(-c2ccc(O)cc2)c1-c1ccc(O)cc1
Cc1ccc(-c2c(C(=O)N/N=C/c3ccc(OC(C)C)cc3)nnn2-c2nonc2N)cc1
CCOC(=O)CSc1nc2ccccc2c(=O)n1C1CCCC1
CCN1C(=O)/C(=C/C=C2\N(CC)c3cc(S(=O)(=O)N(C)C)ccc3N2c2ccccc2)SC1=S
CCCCn1c(N)c(N(CCOC)C(=O)c2ccc(-c3ccc(C(C)=O)cc3)o2)c(=O)[nH]c1=O
CC(C)CN(C(=O)C1CC1)c1c(N)n(Cc2ccccc2)c(=O)[nH]c1=O
CCOC(=O)CC(NS(=O)(=O)c1ccc(OC)c(C)c1)c1cccc([N+](=O)[O-])c1 (centres undefined)
Clc1ccc2nc(CN3CCCc4ccccc43)cn2c1
Cc1cc(Cl)ccc1OC(C)C(=O)Nc1ccccc1N1CCOCC1 (centres undefined)
